# From ChEMBL document CHEMBL1250442, “Inhibiting gene expression at transcription start sites in chromosomal DNA with antigene RNAs” (Nat Chem Biol, 2005)
# Calls of active or inactive are those of the source. No cut-off for these calls is given here.
# What was measured:
# T47D [1] = experiment: Effect of DNA methylation at (-23) CpG site near PR-B transcription start site (-9) in human T47D cells by sodium bisulfite sequencing analysis; format: functional, cell-based
# Outline: (§1)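 T47D cells (RPMI-1640, 10% FBS, NEAA, insulin; 37 °C, 5% CO2) transfected with agRNA duplexes via Oligofectamine, medium changed at 24 h. Genomic DNA bisulphite-treated, regions around AR and hPR-B start sites PCR-amplified (HotStarTaq, 100 ng treated DNA), gel-purified, TOPO TA cloned; 5–15 colonies per plate miniprepped and sequenced.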
# T47D [2] = experiment: Effect of DNA methylation at (+335) CpG site near PR-B transcription start site (-9) in human T47D cells by sodium bisulfite sequencing analysis; format: functional, cell-based
# Outline: (§2)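 T47D cells grown in RPMI-1640 with 10% FBS, 0.5% NEAA, insulin and P/S at 37 °C, 5% CO2. They were plated at 80,000 cells/well 2 days before lipid transfection with 25 nM or 100 nM duplex, with medium changed at 24 h. Cells were harvested 5 days post-transfection. 100 ng bisulfite-treated DNA was PCR-amplified, and products were TA-cloned. 5–15 colonies per plate were sequenced.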
# T47D [3] = experiment: Effect of DNA methylation at (+353) CpG site near PR-B transcription start site (-9) in human T47D cells by sodium bisulfite sequencing analysis; format: functional, cell-based; outline: as §2
# T47D [4] = experiment: Effect of DNA methylation at (+149) CpG site near PR-B transcription start site (-9) in human T47D cells by sodium bisulfite sequencing analysis; format: functional, cell-based; outline: as §2
# T47D [5] = experiment: Inhibition of PR-A gene expression in human T47D cells at 25 nM by syber green assay; format: functional
# Outline: (§3)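 T47D cells plated at 80,000/well without antibiotics two days before Oligofectamine transfection with agRNA duplex (25 or 100 nM final); medium changed at 24 h, harvest day 5 unless stated otherwise. TRIzol total RNA; PR mRNA by real-time PCR with SYBR Green: 50 °C 2 min, 95 °C 10 min, 40 cycles 95 °C 15 s/60 °C 1 min.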
# T47D [6] = experiment: Inhibition of PR-A gene expression in human T47D cells harboring inactive DNA methyltransferase-1 at 25 nM by syber green assay; format: functional, cell-based
# T47D [7] = experiment: Effect of DNA methylation at (+45) CpG site near PR-B transcription start site (-9) in human T47D cells by sodium bisulfite sequencing analysis; format: functional, cell-based; outline: as §1
# T47D [8] = experiment: Effect of DNA methylation at (+295) CpG site near PR-B transcription start site (-9) in human T47D cells by sodium bisulfite sequencing analysis; format: functional, cell-based; outline: as §2
# T47D [9] = experiment: Inhibition of PR-B gene expression in human T47D cells by syber green assay; format: functional, cell-based; outline: as §3
# T47D [10] = experiment: Effect of DNA methylation at (+162) CpG site near PR-B transcription start site (-9) in human T47D cells by sodium bisulfite sequencing analysis; format: functional, cell-based; outline: as §2
# T47D [11] = experiment: Effect of DNA methylation at (+356) CpG site near PR-B transcription start site (-9) in human T47D cells by sodium bisulfite sequencing analysis; format: functional, cell-based; outline: as §2
# T47D [12] = experiment: Inhibition of PR-A gene expression in human T47D cells by syber green assay; format: functional, cell-based; outline: as §3
# T47D [13] = experiment: Effect of DNA methylation at (-75) CpG site near PR-B transcription start site (-9) in human T47D cells by sodium bisulfite sequencing analysis; format: functional, cell-based; outline: as §1
# T47D [14] = experiment: Effect of DNA methylation at (+166) CpG site near PR-B transcription start site (-9) in human T47D cells by sodium bisulfite sequencing analysis; format: functional, cell-based; outline: as §2
# T47D [15] = experiment: Effect of DNA methylation at (+267) CpG site near PR-B transcription start site (-9) in human T47D cells by sodium bisulfite sequencing analysis; format: functional, cell-based; outline: as §2
# T47D [16] = experiment: Inhibition of PR-A mRNA gene expression in human T47D cells at 100 nM by syber green assay; format: functional; outline: as §3
# T47D [17] = experiment: Inhibition of PR-B gene expression in human T47D cells at 25 nM in presence of 4 uM of 5-aza-Dc
# T47D [18] = experiment: Effect of DNA methylation at (+41) CpG site near PR-B transcription start site (-9) in human T47D cells by sodium bisulfite sequencing analysis; format: functional, cell-based; outline: as §1
# T47D [19] = experiment: Effect of DNA methylation at (-112) CpG site near PR-B transcription start site (-9) in human T47D cells by sodium bisulfite sequencing analysis; format: functional, cell-based; outline: as §1
# T47D [20] = experiment: Effect of DNA methylation at (+190) CpG site near PR-B transcription start site (-9) in human T47D cells by sodium bisulfite sequencing analysis; format: functional, cell-based; outline: as §2
# T47D [21] = experiment: Effect of DNA methylation at (+107) CpG site near PR-B transcription start site (-9) in human T47D cells by sodium bisulfite sequencing analysis; format: functional, cell-based; outline: as §2
# T47D [22] = experiment: Effect of DNA methylation at (+20) CpG site near PR-B transcription start site (-9) in human T47D cells by sodium bisulfite sequencing analysis; format: functional, cell-based; outline: as §2
# T47D [23] = experiment: Inhibition of PR-B mRNA gene expression in human T47D cells at 100 nM by syber green assay; format: functional
# Outline: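 T47D cells in RPMI-1640 with 10% FBS, NEAA, insulin, 37 °C, 5% CO2. Plated two days before transfection without antibiotics. Oligofectamine-mediated duplex RNA transfection at 100 nM final, medium changed at 24 h, harvest five days post-transfection. Total RNA extracted with TRIzol. hPR mRNA quantified by SYBR Green qPCR: 50 °C 2 min, 95 °C 10 min, then 40 cycles of 95 °C 15 s / 60 °C 1 min.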
# T47D [24] = experiment: Cytotoxicity against human T47D cells assessed as effect on cellular morphology; format: cell-based
# T47D [25] = experiment: Effect of DNA methylation at (+362) CpG site near PR-B transcription start site (-9) in human T47D cells by sodium bisulfite sequencing analysis; format: functional, cell-based; outline: as §2
# T47D [26] = experiment: Inhibition of PR-B gene expression in human T47D cells at 25 nM by syber green assay in presence of 10 nM estradiol; format: functional, cell-based
# T47D [27] = experiment: Effect of DNA methylation at (+398) CpG site near PR-B transcription start site (-9) in human T47D cells by sodium bisulfite sequencing analysis; format: functional, cell-based; outline: as §2
# T47D [28] = experiment: Effect of DNA methylation at (-46) CpG site near PR-B transcription start site (-9) in human T47D cells by sodium bisulfite sequencing analysis; format: functional, cell-based; outline: as §1
# T47D [29] = experiment: Inhibition of PR-B gene expression in human T47D cells at 25 nM by syber green assay; format: functional; outline: as §3
# T47D [30] = experiment: Inhibition of PR-A gene expression in human T47D cells at 25 nM by syber green assay in presence of 10 nM estradiol; format: functional, cell-based
# T47D [31] = experiment: Effect of DNA methylation at (+125) CpG site near PR-B transcription start site (-9) in human T47D cells by sodium bisulfite sequencing analysis; format: functional, cell-based; outline: as §2
# T47D [32] = experiment: Effect of DNA methylation at (+379) CpG site near PR-B transcription start site (-9) in human T47D cells by sodium bisulfite sequencing analysis; format: functional, cell-based; outline: as §2
# T47D [33] = experiment: Effect of DNA methylation at (+216) CpG site near PR-B transcription start site (-9) in human T47D cells by sodium bisulfite sequencing analysis; format: functional, cell-based; outline: as §2
# T47D [34] = experiment: Inhibition of PR-B gene expression in human T47D cells harboring inactive DNA methyltransferase-1 at 25 nM by syber green assay; format: functional, cell-based
# T47D [35] = experiment: Effect of DNA methylation at (+225) CpG site near PR-B transcription start site (-9) in human T47D cells by sodium bisulfite sequencing analysis; format: functional, cell-based; outline: as §2
# T47D [36] = experiment: Effect of DNA methylation at (+337) CpG site near PR-B transcription start site (-9) in human T47D cells by sodium bisulfite sequencing analysis; format: functional, cell-based; outline: as §2
# T47D [37] = experiment: Effect of DNA methylation at (+173) CpG site near PR-B transcription start site (-9) in human T47D cells by sodium bisulfite sequencing analysis; format: functional, cell-based; outline: as §2
# T47D [38] = experiment: Effect of DNA methylation at (+319) CpG site near PR-B transcription start site (-9) in human T47D cells by sodium bisulfite sequencing analysis; format: functional, cell-based; outline: as §2
# T47D [39] = experiment: Effect of DNA methylation at (+112) CpG site near PR-B transcription start site (-9) in human T47D cells by sodium bisulfite sequencing analysis; format: functional, cell-based; outline: as §2
# T47D [40] = experiment: Inhibition of PR-A gene expression in human T47D cells at 25 nM in presence of 4 uM of 5-aza-Dc
compound,measurement,setting,value
Cc1cn(CC(=O)N(CCNC(=O)CN(CCNC(=O)CN(CCNC(=O)CN(CCNC(=O)CN(CCNC(=O)CN(CCNC(=O)CN(CCNC(=O)CN(CCNC(=O)CN(CCNC(=O)CN(CCNC(=O)CN(CCNC(=O)CN(CCNC(=O)CN(CCNC(=O)CN(CCNC(=O)CN(CCNC(=O)CN(CCNC(=O)CN(CCNC(=O)CN(CCNC(=O)CN(CCNC(=O)CN(CCNC(=O)CN)C(=O)Cn2ccc(=O)[nH]c2=O)C(=O)Cn2cnc3c(=O)[nH]c(N)nc32)C(=O)Cn2ccc(=O)[nH]c2=O)C(=O)Cn2ccc(N)nc2=O)C(=O)Cn2ccc(=O)[nH]c2=O)C(=O)Cn2cnc3c(=O)[nH]c(N)nc32)C(=O)Cn2cnc3c(=O)[nH]c(N)nc32)C(=O)Cn2ccc(N)nc2=O)C(=O)Cn2ccc(N)nc2=O)C(=O)Cn2cnc3c(N)ncnc32)C(=O)Cn2cnc3c(=O)[nH]c(N)nc32)C(=O)Cn2ccc(=O)[nH]c2=O)C(=O)Cn2ccc(N)nc2=O)C(=O)Cn2ccc(N)nc2=O)C(=O)Cn2cnc3c(N)ncnc32)C(=O)Cn2ccc(N)nc2=O)C(=O)Cn2cnc3c(N)ncnc32)C(=O)Cn2cnc3c(=O)[nH]c(N)nc32)C(=O)Cn2ccc(N)nc2=O)CC(=O)NCCN(CC(=O)NCC(=O)O)C(=O)Cn2cc(C)c(=O)[nH]c2=O)c(=O)[nH]c1=O,Activity,T47D [1],inactive
same,Activity,T47D [2],inactive
same,Activity,T47D [3],inactive
same,Activity,T47D [4],inactive
same,inhibition at 0.025 µM,T47D [5],79%
same,inhibition,T47D [6],Active
same,Activity,T47D [7],inactive
same,Activity,T47D [8],inactive
same,IC50,T47D [9],2.5 nM
same,Activity,T47D [10],inactive
same,Activity,T47D [11],inactive
same,IC50,T47D [12],2.5 nM
same,Activity,T47D [13],inactive
same,Activity,T47D [14],inactive
same,Activity,T47D [15],inactive
same,inhibition at 0.1 µM,T47D [16],95%
same,inhibition,T47D [17],Active
same,Activity,T47D [18],inactive
same,Activity,T47D [19],inactive
same,Activity,T47D [20],inactive
same,Activity,T47D [21],inactive
same,Activity,T47D [22],inactive
same,inhibition at 0.1 µM,T47D [23],100%
same,Activity,T47D [24],Non-toxic
same,Activity,T47D [25],inactive
same,inhibition,T47D [26],Active
same,Activity,T47D [27],inactive
same,Activity,T47D [28],inactive
same,inhibition at 0.025 µM,T47D [29],88%
same,inhibition,T47D [30],Active
same,Activity,T47D [31],inactive
same,Activity,T47D [32],inactive
same,Activity,T47D [33],inactive
same,inhibition,T47D [34],Active
same,Activity,T47D [35],inactive
same,Activity,T47D [36],inactive
same,Activity,T47D [37],inactive
same,Activity,T47D [38],inactive
same,Activity,T47D [39],inactive
same,inhibition,T47D [40],Active
